Laboratory results from article PMC2190579 (The Journal of Cell Biology, 2001).

Key:
P2Y1R (wild-type) = P2Y1R (wild-type) (Meleagris gallopavo, UniProt P49652); assay: Calcium mobilization; type: cell-based, turkey; settings: read-out: EC50 (for Ca^2+ mobilization); 1321N1 cells; mean ± SEM (n = 3)
P2Y1R (D^116 ↦ E) = P2Y1R (D^116 ↦ E) (Meleagris gallopavo, UniProt P49652, D105E); assay: Calcium mobilization; type: cell-based, turkey; settings: read-out: EC50 (for Ca^2+ mobilization); 1321N1 cells; mean ± SEM (n = 3)
Chain of P2Y1R (D^116 ↦ E) (P49652 whole entry D105E): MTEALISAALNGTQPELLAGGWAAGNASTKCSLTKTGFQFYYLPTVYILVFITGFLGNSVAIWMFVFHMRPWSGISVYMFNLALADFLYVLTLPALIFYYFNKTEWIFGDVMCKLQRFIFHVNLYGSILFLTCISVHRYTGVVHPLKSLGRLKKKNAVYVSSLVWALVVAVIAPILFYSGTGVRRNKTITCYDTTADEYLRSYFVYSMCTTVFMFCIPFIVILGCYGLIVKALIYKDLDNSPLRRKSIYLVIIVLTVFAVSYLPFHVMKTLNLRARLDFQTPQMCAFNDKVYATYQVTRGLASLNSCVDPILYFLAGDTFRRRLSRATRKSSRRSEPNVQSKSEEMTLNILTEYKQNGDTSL

P2Y1R (F^119 ↦ R) = P2Y1R (F^119 ↦ R) (Meleagris gallopavo, UniProt P49652, F108R); assay: Calcium mobilization; type: cell-based, turkey; settings: read-out: EC50 (for Ca^2+ mobilization); 1321N1 cells; mean ± SEM (n = 3)
Chain of P2Y1R (F^119 ↦ R) (P49652 whole entry F108R): as the sequence (P49652 whole entry D105E) above, with E105D, F108R counted along it

P2Y1R (D^121 ↦ E) = P2Y1R (D^121 ↦ E) (Meleagris gallopavo, UniProt P49652, D110E); assay: Calcium mobilization; type: cell-based, turkey; settings: read-out: EC50 (for Ca^2+ mobilization); 1321N1 cells; mean ± SEM (n = 3)
Chain of P2Y1R (D^121 ↦ E) (P49652 whole entry D110E): as the sequence (P49652 whole entry D105E) above, with E105D, D110E counted along it

P2Y2R (wild-type) = assay: Calcium mobilization; type: cell-based, human
[1] = target: P2Y2R (D^97 ↦ E), RGE mutant (Homo sapiens, UniProt P41231, D97E); assay: Calcium mobilization; type: cell-based; settings: 1321N1 cells
Chain of P2Y2R (D^97 ↦ E), RGE mutant (P41231 whole entry D97E): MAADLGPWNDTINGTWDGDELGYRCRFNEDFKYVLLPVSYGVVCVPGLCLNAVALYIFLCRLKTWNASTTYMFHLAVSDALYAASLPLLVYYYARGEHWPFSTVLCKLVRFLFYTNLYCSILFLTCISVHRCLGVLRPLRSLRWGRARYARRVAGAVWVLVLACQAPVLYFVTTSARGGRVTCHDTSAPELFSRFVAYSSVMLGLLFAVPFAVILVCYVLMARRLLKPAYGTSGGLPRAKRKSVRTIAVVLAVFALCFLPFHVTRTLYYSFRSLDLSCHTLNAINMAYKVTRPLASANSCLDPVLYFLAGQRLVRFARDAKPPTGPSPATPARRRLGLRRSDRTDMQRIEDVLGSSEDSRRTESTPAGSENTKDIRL

RGE mutant P2Y2R [2] = assay: ERK1/2 phosphorylation in 1321N1 transfectants; type: cell-based, human; settings: 100 μM UTP after 30 min preincubation with 10 μM BAPTA-AM
Method in brief: (§1)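 1321N1 astrocytoma cells stably expressing HA-tagged P2Y2R (retroviral pLXSN, G418-selected) were grown to 80% confluence and serum-starved 24 h at 37°C. They were preincubated 30 min with buffer or 10 μM BAPTA-AM, then given 100 μM UTP. Lysates were run on 7.5% SDS-PAGE and immunoblotted for phospho-p42/p44 ERK1/2. Chemiluminescence was quantitated and normalised by reprobing for total ERK1/2.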

wild-type P2Y2R [3] = assay: FAK phosphorylation in 1321N1 transfectants; type: cell-based, human
wild-type P2Y2R [4] = assay: ERK1/2 phosphorylation in 1321N1 transfectants; type: cell-based, human
Method in brief: as §1

RGE mutant P2Y2R [5] = assay: FAK phosphorylation in 1321N1 transfectants; type: cell-based, human; settings: 1 mM UTP after 30 min preincubation with 10 μM BAPTA-AM
Method in brief: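 Serum-starved (24 h, 37°C) 1321N1 cells stably expressing HA-tagged P2Y2R constructs were preincubated 30 min with buffer or 10 μM BAPTA-AM, then stimulated with 1 mM UTP. Cells were lysed in RIPA buffer and FAK was immunoprecipitated. Tyrosine phosphorylation was detected by anti-phosphotyrosine immunoblot after 7.5% SDS-PAGE, with chemiluminescence read-out. Three to six experiments.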

K562 cells = assay: Fluorescence-activated cell sorting of integrin surface expression; type: cell-based, human; settings: overnight treatment with 100 nM PDBu
wild-type P2Y2R [6] = assay: IP assay; type: cell-based, human; settings: overnight treatment with peptide; not shown
Method in brief: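 Wild-type P2Y2R 1321N1 transfectants were labelled 24 h with 2 μCi [3H]inositol (20 Ci/mmol) in serum-free, inositol-free DME. Cells were washed and held 30 min at 37°C in 30 mM LiCl buffer, then stimulated 10 min with UTP. Extraction used ice-cold 10% perchloric acid with neutralisation. Inositol phosphates were separated on Dowex columns and counted by liquid scintillation.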

[7] = system: K562 erythroleukemia cells; assay: Ligand-coated bead-binding assay; type: cell-based, human; settings: number of beads bound per 100 cells; 1 h at 37°C; mean ± SEM
[8] = target: αVβ5 integrin (human (endogenous in K562)) (UniProt P06756); assay: ligand-coated bead binding to cells
Chain of αVβ5 integrin (human (endogenous in K562)) (P06756 31-1048, chain 1 of 2): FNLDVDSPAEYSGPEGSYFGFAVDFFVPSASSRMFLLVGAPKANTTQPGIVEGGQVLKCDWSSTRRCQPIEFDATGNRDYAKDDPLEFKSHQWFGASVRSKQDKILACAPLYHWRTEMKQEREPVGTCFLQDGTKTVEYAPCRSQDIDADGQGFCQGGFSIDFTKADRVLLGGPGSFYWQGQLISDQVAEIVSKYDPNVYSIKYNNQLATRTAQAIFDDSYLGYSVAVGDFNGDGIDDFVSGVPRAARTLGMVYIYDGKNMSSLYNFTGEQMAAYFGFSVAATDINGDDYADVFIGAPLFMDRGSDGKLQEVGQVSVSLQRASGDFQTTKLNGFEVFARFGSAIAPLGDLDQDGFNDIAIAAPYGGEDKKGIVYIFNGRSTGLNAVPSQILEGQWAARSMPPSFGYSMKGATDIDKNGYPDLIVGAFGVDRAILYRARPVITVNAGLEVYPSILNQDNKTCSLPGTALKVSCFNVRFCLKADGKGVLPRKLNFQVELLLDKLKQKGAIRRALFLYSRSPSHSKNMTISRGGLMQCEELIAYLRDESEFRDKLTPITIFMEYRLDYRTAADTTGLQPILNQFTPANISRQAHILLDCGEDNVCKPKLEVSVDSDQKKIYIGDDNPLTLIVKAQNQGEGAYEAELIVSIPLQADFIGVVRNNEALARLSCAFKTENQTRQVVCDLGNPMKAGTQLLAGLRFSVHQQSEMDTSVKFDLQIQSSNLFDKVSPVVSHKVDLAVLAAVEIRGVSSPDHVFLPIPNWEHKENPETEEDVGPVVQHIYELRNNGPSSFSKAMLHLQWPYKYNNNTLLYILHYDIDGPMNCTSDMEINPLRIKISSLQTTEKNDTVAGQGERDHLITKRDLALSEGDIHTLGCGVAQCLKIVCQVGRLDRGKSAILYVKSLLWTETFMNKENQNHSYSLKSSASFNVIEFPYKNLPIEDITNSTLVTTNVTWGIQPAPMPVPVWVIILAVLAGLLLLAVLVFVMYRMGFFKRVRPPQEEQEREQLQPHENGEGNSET
Chain of αVβ5 integrin (human (endogenous in K562)) (P18084 24-799, chain 2 of 2, further chain): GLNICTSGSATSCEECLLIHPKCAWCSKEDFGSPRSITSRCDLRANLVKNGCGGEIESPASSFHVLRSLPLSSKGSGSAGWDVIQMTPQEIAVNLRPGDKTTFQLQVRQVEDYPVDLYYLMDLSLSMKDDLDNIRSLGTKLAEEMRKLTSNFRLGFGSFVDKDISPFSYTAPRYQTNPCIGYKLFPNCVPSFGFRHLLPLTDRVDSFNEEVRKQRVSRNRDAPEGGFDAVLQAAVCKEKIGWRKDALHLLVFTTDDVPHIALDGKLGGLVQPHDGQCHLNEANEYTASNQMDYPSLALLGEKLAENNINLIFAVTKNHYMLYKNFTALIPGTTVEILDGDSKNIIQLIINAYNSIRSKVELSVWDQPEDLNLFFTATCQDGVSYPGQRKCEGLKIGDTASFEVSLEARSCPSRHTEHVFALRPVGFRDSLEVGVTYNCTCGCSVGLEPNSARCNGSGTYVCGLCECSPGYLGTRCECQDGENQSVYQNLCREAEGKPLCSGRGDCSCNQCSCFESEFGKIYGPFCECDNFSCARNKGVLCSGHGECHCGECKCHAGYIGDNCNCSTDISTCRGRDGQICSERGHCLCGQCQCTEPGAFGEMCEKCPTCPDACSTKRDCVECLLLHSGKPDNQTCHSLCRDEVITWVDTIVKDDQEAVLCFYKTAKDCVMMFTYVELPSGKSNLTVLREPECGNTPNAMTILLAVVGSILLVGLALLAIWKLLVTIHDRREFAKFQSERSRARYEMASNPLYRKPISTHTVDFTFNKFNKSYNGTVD

[9] = target: αVβ3 integrin (human (endogenous in K562)) (UniProt P06756); assay: ligand-coated bead binding to cells
Chain of αVβ3 integrin (human (endogenous in K562)) (P06756 31-1048, chain 1 of 2): as the sequence (P06756 31-1048, chain 1 of 2) above
Chain of αVβ3 integrin (human (endogenous in K562)) (P05106 27-788, chain 2 of 2, further chain): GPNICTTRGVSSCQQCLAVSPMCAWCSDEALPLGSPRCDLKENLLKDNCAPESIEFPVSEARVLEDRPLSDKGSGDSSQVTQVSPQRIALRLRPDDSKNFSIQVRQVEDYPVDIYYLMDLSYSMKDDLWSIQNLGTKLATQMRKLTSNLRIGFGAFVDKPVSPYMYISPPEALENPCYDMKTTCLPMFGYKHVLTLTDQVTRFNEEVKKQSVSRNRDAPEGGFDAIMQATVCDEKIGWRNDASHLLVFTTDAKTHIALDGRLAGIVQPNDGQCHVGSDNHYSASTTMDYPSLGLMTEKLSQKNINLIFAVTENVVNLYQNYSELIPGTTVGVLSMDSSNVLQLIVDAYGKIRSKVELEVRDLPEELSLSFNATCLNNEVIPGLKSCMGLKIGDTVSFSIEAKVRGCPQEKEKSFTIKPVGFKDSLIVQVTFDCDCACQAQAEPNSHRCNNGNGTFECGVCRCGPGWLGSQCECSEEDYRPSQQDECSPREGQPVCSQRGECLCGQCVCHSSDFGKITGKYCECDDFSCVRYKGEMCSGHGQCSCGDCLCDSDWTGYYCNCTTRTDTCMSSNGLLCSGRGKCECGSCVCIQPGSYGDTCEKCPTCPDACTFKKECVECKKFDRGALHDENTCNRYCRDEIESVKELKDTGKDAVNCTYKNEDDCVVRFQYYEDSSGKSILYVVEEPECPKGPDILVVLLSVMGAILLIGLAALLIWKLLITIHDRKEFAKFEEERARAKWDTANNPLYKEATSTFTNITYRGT

[10] = overnight (18 h) with 100 μM peptide, 1 μM UTP 5 min
[11] = shorter incubation periods than overnight, not shown
[12] = overnight (18 h) with 100 μM peptide, 10 nM UTP 5 min

Chain of P2Y1R (wild-type) (P49652 whole entry): as the sequence (P49652 whole entry D105E) above, with E105D counted along it

Molecule `Nc1ncnc2c1ncn2[C@@H]1O[C@H](COP(=O)(O)OP(=O)(O)O)[C@@H](O)[C@H]1O` [ADP] has an EC50 (P2Y1R (wild-type)) of 60 ± 10 nM, an EC50 (P2Y1R (D^116 ↦ E)) of 60 ± 10 nM and an EC50 (P2Y1R (F^119 ↦ R)) of 2020 ± 270 nM. For the same molecule, the EC50 (P2Y1R (D^121 ↦ E)) was 80 ± 10 nM.

With `Nc1ncnc2c1ncn2[C@@H]1O[C@H](COP(=O)(O)OP(=O)(O)OP(=O)(O)O)[C@@H](O)[C@H]1O` [ATP] the EC50 (P2Y2R (wild-type); read-out: EC50 (for Ca^2+ mobilization), 1321N1 cells, mean ± SEM (n = 3)) was 850 ± 130 nM and the EC50 ([1]; read-out: EC50 (for Ca^2+ mobilization), mean ± SEM (n = 3)) was 785000 ± 125000 nM.

In the case of `O=C(O)CN(CC(=O)O)c1ccccc1OCCOc1ccccc1N(CC(=O)O)CC(=O)O` [BAPTA, 1,2-bis(2-aminophenoxy)ethane-N,N,N′,N′-tetraacetic acid], the “Effect on UTP-induced ERK1/2 phosphorylation” value (RGE mutant P2Y2R [2]) is reported as “not affected”, the “Effect on UTP-induced FAK phosphorylation” value (wild-type P2Y2R [3]; 1 mM UTP after 30 min preincubation with 10 μM BAPTA-AM) is reported as “inhibited” and the “Effect on UTP-induced ERK1/2 phosphorylation” value (wild-type P2Y2R [4]; 100 μM UTP after 30 min preincubation with 10 μM BAPTA-AM) is reported as “partially inhibited”. The “Effect on UTP-induced FAK phosphorylation” value (RGE mutant P2Y2R [5]) was “inhibited”.

With `CCCC(=O)O[C@@H]1[C@@H](C)[C@@]2(O)[C@@H](C=C(CO)C[C@]3(O)C(=O)C(C)=C[C@@H]23)[C@@H]2C(C)(C)[C@]12OC(=O)CCC` [PDBu, phorbol dibutyrate] the “Fluorescence intensity or percentage of cells stained by antiintegrin antibodies (α5, αVβ5, β3)” value (K562 cells) was “did not increase”.

RGDS was tested, and the “Effect on P2Y2R-mediated FAK phosphorylation” value (wild-type P2Y2R [3]; [10]) was “inhibited”, the “Effect on P2Y2R-mediated FAK phosphorylation” value (wild-type P2Y2R [3]; [11]) was “did not cause inhibition” and the “Effect on P2Y2R-mediated ERK1/2 phosphorylation” value (wild-type P2Y2R [4]; [12]) was “inhibited”. The “Effect on P2Y2R-mediated ERK1/2 phosphorylation” value (wild-type P2Y2R [4]; [11]) was “did not cause inhibition”, the “Effect on P2Y2R-mediated Ca^2+ mobilization” value (P2Y2R (wild-type); overnight treatment with peptide, not shown) was “not inhibited” and the “Effect on P2Y2R-mediated IP formation” value (wild-type P2Y2R [6]) was “not inhibited”.

In the case of RGES, the “Effect on P2Y2R-mediated FAK phosphorylation” value (wild-type P2Y2R [3]; [10]) is reported as “no effect” and the “Effect on P2Y2R-mediated ERK1/2 phosphorylation” value (wild-type P2Y2R [4]; [12]) is reported as “no effect”.

For fibronectin, the “AI (adhesion index) of ligand-coated beads bound to K562 cells” value [7] was 318 ± 14.

Work on human vitronectin (ligand) yielded an adhesion index (AI, beads bound per 100 K562 cells) (beads bound per 100 cells) [8] of 300 and an adhesion index (AI, beads bound per 100 K562 cells) (beads bound per 100 cells) [9] of 300.

pertussis toxin was tested, and the “Inhibition of Ca^2+ mobilization” value (P2Y2R (wild-type); 200 ng/ml PTX overnight, 1 μM UTP, 1321N1 cells) was 30% and the “Effect on Ca^2+ mobilization” value ([1]; 200 ng/ml PTX overnight, 100 μM UTP) was “insensitive”.

B1: vitronectin: human vitronectin purchased from Calbiochem, coated on latex beads (protein, UniProt P04004 20-478, looked up)
Vitronectin: DQESCKGRCTEGFNVDKKCQCDELCSYYQSCCTDYTAECKPQVTRGDVFTMPEDEYTVYDDGEEKNNATVHEQVGGPSLTSDLQAQSKGNPEQTPVLKPEEEAPAPEVGASKPEGIDSRPETLHPGRPQPPAEEELCSGKPFDAFTDLKNGSLFAFRGQYCYELDEKAVRPGYPKLIRDVWGIEGPIDAAFTRINCQGKTYLFKGSQYWRFEDGVLDPDYPRNISDGFDGIPDNVDAALALPAHSYSGRERVYFFKGKQYWEYQFQHQPSQEECEGSSLSAVFEHFAMMQRDSWEDIFELLFWGRTSAGTRQPQFISRDWHGVPGQVDAAMAGRIYISGMAPRPSLAKKQRFRHRNRKGYRSQRGHSRGRNQNSRRPSRATWLSLFSSEESNLGANNYDDYRMDWLVPATCEPIQSVFFFSGDKYYRVNLRTRRVDTVDPPYPRSIAQYWLGCPAPGHL
modifications: coated on latex beads
In the case of B1, the “AI (adhesion index) of ligand-coated beads bound to K562 cells” value [7] is reported as 300 ± 28.
